Source: ChEMBL document CHEMBL4177676, “Discovery of new antimalarial agents: Second-generation dual inhibitors against FP-2 and PfDHFR via fragments assembely” (Bioorg Med Chem, 2017)
Counter-ions that a name gives are not always drawn. The source made the active and inactive calls. The rule behind the calls is not given here.

What was measured:
[1] = target: T1, Falcipain 2 (Plasmodium falciparum) (UniProt Q9N6S8); test: Inhibition of Plasmodium falciparum FP2 at 10 uM using Z-Leu-Arg-AMC as substrate preincubated for 30 min followed by substrate addition measured after 30 mins by spectrofluorimetric method
T1 sequence (whole entry): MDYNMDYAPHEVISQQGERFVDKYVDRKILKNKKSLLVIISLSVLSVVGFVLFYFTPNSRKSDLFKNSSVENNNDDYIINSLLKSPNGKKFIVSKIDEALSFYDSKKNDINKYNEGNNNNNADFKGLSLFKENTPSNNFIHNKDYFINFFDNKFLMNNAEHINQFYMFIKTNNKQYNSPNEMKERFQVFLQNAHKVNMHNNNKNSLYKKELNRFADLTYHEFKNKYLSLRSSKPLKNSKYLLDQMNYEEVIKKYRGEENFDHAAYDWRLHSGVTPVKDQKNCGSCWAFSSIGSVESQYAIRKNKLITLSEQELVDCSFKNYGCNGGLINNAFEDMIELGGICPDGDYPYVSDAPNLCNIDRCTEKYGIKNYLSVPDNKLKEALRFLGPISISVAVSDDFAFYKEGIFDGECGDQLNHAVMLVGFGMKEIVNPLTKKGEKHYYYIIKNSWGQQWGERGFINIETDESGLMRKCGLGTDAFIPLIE
Summary of the method: (§1)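 FP-2 (30 nM) was preincubated 30 min at room temperature with compound in 100 mM sodium acetate, 10 mM DTT, pH 5.5, with DMSO at most 1%. The fluorescence increase was then monitored for 30 min at room temperature. Percent inhibition was screened at 10 µM. IC50 values were fitted from percent inhibition versus concentration, using three independent experiments.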

[2] = target: Bifunctional dihydrofolate reductase-thymidylate synthase (Plasmodium falciparum K1) (UniProt P13922); test: Inhibition of Plasmodium falciparum DHFR at 10 uM using DHF as substrate preincubated for 15 mins followed DHF addition measured after 15 mins by spectrophotometric method
Summary of the method: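 Purified P. falciparum DHFR was preincubated 15 min on ice with compound in 100 uM NADPH, 50 mM TES pH 7.0, 1 mM EDTA, 75 mM 2-mercaptoethanol and 1 mg/mL BSA. DHF was then added to start the reaction. NADPH oxidation was followed at 340 nm, and percent inhibition was taken at 10 µM.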

Falcipain 2 [3] = target: T2, Falcipain 2 (Plasmodium falciparum, UniProt Q9N6S8); test: Inhibition of Plasmodium falciparum FP2 using Z-Leu-Arg-AMC as substrate preincubated for 30 min followed by substrate addition measured after 30 mins by spectrofluorimetric method; summary of the method: as §1
T2 sequence (Q9N6S8 whole entry): T1 sequence (whole entry)

[4] = target: T3, Bifunctional dihydrofolate reductase-thymidylate synthase (Plasmodium falciparum K1, UniProt P13922); test: Inhibition of Plasmodium falciparum DHFR using DHF as substrate preincubated for 15 mins followed DHF addition measured after 15 mins by spectrophotometric method
Summary of the method: (§2)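 Purified PfDHFR was preincubated with graded compound concentrations for 15 min on ice in 100 uM NADPH, 50 mM TES pH 7.0, 1 mM EDTA, 75 mM 2-mercaptoethanol and 1 mg/mL BSA. DHF was then added to start the reaction, and NADPH oxidation was followed at 340 nm. IC50 came from percent-inhibition versus concentration plots, three independent experiments.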

Plasmodium falciparum [5] = test: Antimalarial activity against mid-ring stage of multidrug-sensitive Plasmodium falciparum 3D7 infected in human O-positive erythrocytes after 72 hrs by SYBR Green I dye-based fluorescence assay; format: functional, organism-based; details: 3D7, 72 h
Summary of the method: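 Cultures were synchronised with 5% sorbitol to over 80% rings, and parasites at mid-ring stage (6–10 h post-invasion) were used at 1% parasitemia and 2% hematocrit. […] Growth ran 72 h at 37 °C under 5% CO₂, 5% O₂, 90% N₂. Cells were lysed in saponin/Triton X-100 buffer with 5X SYBR Green I, kept 2 h in the dark, and fluorescence was read at 485/535 nm.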

[6] = target: T3, Bifunctional dihydrofolate reductase-thymidylate synthase; test: Inhibition of Plasmodium falciparum DHFR; summary of the method: as §2
Plasmodium berghei = test: In vivo antimalarial activity against Plasmodium berghei ANKA infected in BALB/c mouse assessed as reduction in parasitemia at 20 mg/kg, po administered daily for 4 days by Giemsa staining-based method; format: functional, organism-based
Summary of the method: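 BALB/c mice were infected with P. berghei ANKA. Starting 24 h later, they received 20 mg/kg test compound or control orally once daily for 4 days. Parasitemia was counted on Giemsa-stained blood smears every day over 10 days.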

Plasmodium falciparum [7] = test: Antimalarial activity against mid-ring stage of Plasmodium falciparum Fab9 infected in human O-positive erythrocytes after 72 hrs by SYBR Green I dye-based fluorescence assay; format: functional, organism-based; details: Fab9, 72 h
Summary of the method: (§3)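 Sorbitol-synchronised (>80% ring) […] cultures were used at the mid-ring stage (6-10 h post-invasion), at 1% parasitemia and 2% hematocrit, with serial compound dilutions (Dd2 top concentration 10 µM). Incubation was 72 h at 37 °C under 5% CO₂/5% O₂/90% N₂. Cells were then lysed with saponin/Triton X-100 buffer containing 5X SYBR Green I, kept 2 h in the dark, and read at ex 485/em 535 nm.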

Plasmodium falciparum [8] = test: Antimalarial activity against mid-ring stage of Plasmodium falciparum GB4 infected in human O-positive erythrocytes after 72 hrs by SYBR Green I dye-based fluorescence assay; format: functional, organism-based; details: GB4, 72 h; summary of the method: as §3
Plasmodium falciparum [9] = test: Antimalarial activity against mid-ring stage of chloroquine-resistant Plasmodium falciparum Dd2 infected in human O-positive erythrocytes after 72 hrs by SYBR Green I dye-based fluorescence assay; format: functional, organism-based; details: Dd2, 72 h; summary of the method: as §3
Falcipain 2 [10] = target: T2, Falcipain 2; test: Inhibition of Plasmodium falciparum FP2; summary of the method: as §1
Plasmodium falciparum [11] = test: Antimalarial activity against mid-ring stage of multidrug-sensitive Plasmodium falciparum 3D7 infected in human O-positive erythrocytes at 20 uM after 72 hrs by SYBR Green I dye-based fluorescence assay; format: functional
Plasmodium falciparum [12] = test: Antimalarial activity against mid-ring stage of chloroquine-resistant Plasmodium falciparum Dd2 infected in human O-positive erythrocytes at 20 uM after 72 hrs by SYBR Green I dye-based fluorescence assay; format: functional

T3 sequence (P13922 whole entry): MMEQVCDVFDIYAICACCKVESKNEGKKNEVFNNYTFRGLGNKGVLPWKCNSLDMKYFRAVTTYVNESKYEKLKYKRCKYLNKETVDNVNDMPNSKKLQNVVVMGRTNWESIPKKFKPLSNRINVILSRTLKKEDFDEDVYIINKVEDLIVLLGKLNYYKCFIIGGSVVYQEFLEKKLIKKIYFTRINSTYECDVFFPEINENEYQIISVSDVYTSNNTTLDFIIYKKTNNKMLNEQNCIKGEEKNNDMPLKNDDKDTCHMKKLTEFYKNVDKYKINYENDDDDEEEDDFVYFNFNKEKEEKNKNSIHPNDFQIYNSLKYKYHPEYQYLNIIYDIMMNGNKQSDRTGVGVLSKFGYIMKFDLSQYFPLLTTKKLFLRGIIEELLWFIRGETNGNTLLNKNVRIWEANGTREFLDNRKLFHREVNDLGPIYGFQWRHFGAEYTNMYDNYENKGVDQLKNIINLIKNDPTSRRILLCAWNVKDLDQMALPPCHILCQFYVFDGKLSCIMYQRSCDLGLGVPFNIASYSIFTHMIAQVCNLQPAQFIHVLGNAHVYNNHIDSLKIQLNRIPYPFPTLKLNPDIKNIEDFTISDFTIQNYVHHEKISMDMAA
Bifunctional dihydrofolate reductase-thymidylate synthase (Plasmodium falciparum K1), sequence (P13922 whole entry, looked up): as the sequence (P13922 whole entry) above

| SMILES | inhibition [1] [%] | inhibition [2] [%] | IC50 (Falcipain 2 [3]) [nM] | IC50 [4] [nM] | also measured |
| --- | --- | --- | --- | --- | --- |
| Nc1nc(N)c2cc(NCc3ccc(CCNC(=O)c4ccc(F)cc4)cc3)ccc2n1 | 52.7 | 96.7 | 6700 | 118 | IC50 (Plasmodium falciparum [5]): 391 nM |
| COc1ccc(OC)c(CNc2ccc3nc(N)nc(N)c3c2Cl)c1 | – | – | – | – | IC50 [6]: 0.39 nM |
| Nc1nc(N)c2cc(NCc3ccc(CCNC(=O)c4ccco4)cc3)ccc2n1 | 28.9 | 97.8 | – | 107 | – |
| Nc1nc(N)c2cc(NCc3ccc(CCNC(=O)CCc4ccccc4)cc3)ccc2n1 | 55.2 | 98.6 | 4900 | 185 | – |
| C[C@@H]1CC[C@H]2[C@@H](C)C(=O)O[C@@H]3O[C@@]4(C)CC[C@@H]1[C@]32OO4 [ARTEMISININ] | – | – | – | – | IC50 (Plasmodium falciparum [5]): 4.1 nM; Activity (Plasmodium berghei): Active; IC50 (Plasmodium falciparum [7]): 5.2 nM; IC50 (Plasmodium falciparum [8]): 2.2 nM |
| CC(C)(C)C1CCC(C(=O)NCCc2ccc(CNc3ccc4nc(N)nc(N)c4c3)cc2)CC1 (stereo not drawn) | 55.8 | 99.9 | 7400 | 290 | – |
| COc1cc(OC)cc(C(=O)NCCc2ccc(CNc3ccc4nc(N)nc(N)c4c3)cc2)c1 | 41.1 | 100 | – | 32.1 | – |
| Nc1nc(N)c2cc(NCc3ccc(CCNC(=O)c4ccc([N+](=O)[O-])cc4)cc3)ccc2n1 | 67 | 94.7 | 10000 | 55.6 | IC50 (Plasmodium falciparum [5]): 105 nM |
| Nc1nc(N)c2cc(NCc3ccc(CCNC(=O)c4ccc5c(c4)OCCO5)cc3)ccc2n1 | 34.9 | 100 | – | 80.9 | – |
| CCc1nc(N)nc(N)c1-c1ccc(Cl)cc1 [PYRIMETHAMINE] | – | – | – | – | Activity (Plasmodium berghei): Active; IC50 (Plasmodium falciparum [9]): > 10000 nM |
| Nc1nc(N)c2cc(NCc3ccc(CCNC(=O)c4ccncc4)cc3)ccc2n1 | 22.9 | 51.5 | – | – | – |
| Nc1nc(N)c2cc(NCc3ccc(CCNC(=O)c4ccc5ccccc5c4)cc3)ccc2n1 | 46.4 | 100 | – | 67.9 | – |
| Nc1nc(N)c2cc(NCc3ccc(CCNC(=O)C4CCCCC4)cc3)ccc2n1 | 66.6 | 96 | 7700 | 226 | – |
| O=C(CCc1ccc(S(=O)(=O)NCCc2ccccc2)cc1)Nc1ccc2c(c1)OCCO2 | – | – | – | – | IC50 (Falcipain 2 [10]): 54200 nM; IC50 [6]: 35500 nM |
| Nc1nc(N)c2cc(NCc3ccc(CCNC(=O)c4cccs4)cc3)ccc2n1 | 67.6 | 97.4 | 10000 | 84.1 | IC50 (Plasmodium falciparum [5]): 53.1 nM; Activity (Plasmodium berghei): Active; IC50 (Plasmodium falciparum [9]): 1200 nM; IC50 (Plasmodium falciparum [7]): 14.2 nM; IC50 (Plasmodium falciparum [8]): 23.4 nM |
| Nc1nc(N)c2cc(NCc3ccc(CCNC(=O)Cc4ccccc4)cc3)ccc2n1 | 65 | 92.4 | 7600 | 70.1 | IC50 (Plasmodium falciparum [5]): 266 nM |
| Nc1nc(N)c2cc(NCc3ccc(CCNC(=O)c4ccc(Cl)cc4F)cc3)ccc2n1 | 62.4 | 68.2 | 9100 | – | – |
| Cc1nc(N)nc(N)c1OCCCOc1cc(Cl)c(Cl)cc1Cl | – | – | – | – | IC50 [6]: 229 nM |
| Nc1nc(N)c2cc(NCc3ccc(CCNC(=O)c4cccc(F)c4)cc3)ccc2n1 | 49.8 | 98.5 | – | 50.6 | – |
| COc1ccc(C(=O)NCCc2ccc(CNc3ccc4nc(N)nc(N)c4c3)cc2)cc1Cl | 37.6 | 51.2 | – | – | – |
| Nc1nc(N)c2cc(NCc3ccc(CCNC(=O)c4ccccc4F)cc3)ccc2n1 | 44.6 | 100 | – | 180 | – |
| Nc1nc(N)c2cc(NCc3ccc(CCNC(=O)c4ccc5c(c4)OCO5)cc3)ccc2n1 | 59.2 | 100 | 5100 | 26.2 | IC50 (Plasmodium falciparum [5]): 78.6 nM |
| COc1ccc(C(=O)NCCc2ccc(CNc3ccc4nc(N)nc(N)c4c3)cc2)cc1 | 21.2 | 95.1 | – | 157 | – |
| COc1ccc(C(=O)NCCc2ccc(CNc3ccc4nc(N)nc(N)c4c3)cc2)cc1OC | 31.3 | 100 | – | 61.1 | – |
| CCc1nnc(NC(=O)CCc2ccc(S(=O)(=O)Nc3ccc(F)cc3)cc2)s1 | 64.7 | 59.2 | 7000 | 6300 | IC50 (Falcipain 2 [10]): 7000 nM; IC50 [6]: 6300 nM; Activity (Plasmodium falciparum [11]): 7.9%; Activity (Plasmodium falciparum [12]): 6.2% |
| CC1(C)N=C(N)N=C(N)N1OCCCOc1cc(Cl)c(Cl)cc1Cl | – | – | – | – | IC50 [6]: 0.57 nM |
| CC(C)C[C@H](NC(=O)[C@@H]1O[C@H]1C(=O)O)C(=O)NCCCCN=C(N)N | – | – | 57.2 | – | – |
| CC1(C)N=C(N)N=C(N)N1c1ccc(Cl)cc1 [CHLORCYCLOGUANIL HYDROCHLORIDE] | – | – | – | – | IC50 [6]: 1.5 nM |
| Nc1nc(N)c2cc(NCc3ccc(CCNC(=O)c4ccc(C(F)(F)F)cc4)cc3)ccc2n1 | 21.5 | 96.4 | – | 21.3 | – |
| COc1cccc(C(=O)NCCc2ccc(CNc3ccc4nc(N)nc(N)c4c3)cc2)c1 | 52.6 | 96.8 | 6200 | 39.6 | IC50 (Plasmodium falciparum [5]): 60.5 nM; Activity (Plasmodium berghei): Active; IC50 (Plasmodium falciparum [9]): 2200 nM |
